OXTR ag – human OXTR agonism; 0.32% of 320,000 active; CHO-OTR cells, Fluo-8 calcium fluorescence; normalized: DMSO 0%, oxytocin 100%; activation, % at 3 µM; P30559; AID 2435;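 active = activation above the mean of all tested compounds plus 3 SD, cutoff set per screening run, cut at about 20% in these data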;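 also: peak over basal fluorescence ratio from a 100 s FLIPR kinetic read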
Target sequence (P30559 whole entry, looked up): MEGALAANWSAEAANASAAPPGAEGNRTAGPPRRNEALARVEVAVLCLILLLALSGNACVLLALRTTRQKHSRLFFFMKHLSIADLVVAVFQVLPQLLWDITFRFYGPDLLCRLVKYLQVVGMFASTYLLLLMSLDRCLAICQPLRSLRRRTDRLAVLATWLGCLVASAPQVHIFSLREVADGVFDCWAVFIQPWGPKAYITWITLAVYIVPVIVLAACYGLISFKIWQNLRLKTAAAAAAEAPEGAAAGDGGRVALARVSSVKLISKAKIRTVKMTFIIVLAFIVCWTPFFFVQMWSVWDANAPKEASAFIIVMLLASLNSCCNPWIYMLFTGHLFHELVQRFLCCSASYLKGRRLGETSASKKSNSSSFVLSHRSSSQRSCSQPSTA
OXTR potentiator – potentiates the human oxytocin receptor response | P30559 | CHO-OTR cells, Fluo-8 calcium fluorescence, potentiator mode; 0% = oxytocin EC15, 100% = EC100 | activation, % at 3 µM | 0.061% of 320,000 active;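 active = activation above that plate's cutoff, the mean activation of tested compounds plus 3 SD, cut at about 6.6% in these data, passing the limit was not always enough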
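System: human OTR in CHO cells / Also added: sub-maximal oxytocin, roughly EC15 / Control set: EC15 oxytocin low, 75 nM oxytocin high / Schedule: 6 min compound pre-incubation at room temperature, 100 s kinetic read / Compound: single-point 3.0 µM / Replication: singlicate / Technique: Fluo-8 calcium dye fluorescence / Read-out basis: % activation of max/min ratio relative to oxytocin controls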
TAAR1 antagonist – human TAAR1 antagonism | 1.5% of 360,000 active | CHO RD-HGA16 TAAR1, Fluo-8 calcium fluorescence, antagonist | AID 624466 | inhibition, % at 3 µM | Q96RJ0;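 active = inhibition above a per-plate cutoff, the mean inhibition of test compounds on that plate plus 3 SD, cut at about 49% in these data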
Target sequence (Q96RJ0 whole entry, looked up): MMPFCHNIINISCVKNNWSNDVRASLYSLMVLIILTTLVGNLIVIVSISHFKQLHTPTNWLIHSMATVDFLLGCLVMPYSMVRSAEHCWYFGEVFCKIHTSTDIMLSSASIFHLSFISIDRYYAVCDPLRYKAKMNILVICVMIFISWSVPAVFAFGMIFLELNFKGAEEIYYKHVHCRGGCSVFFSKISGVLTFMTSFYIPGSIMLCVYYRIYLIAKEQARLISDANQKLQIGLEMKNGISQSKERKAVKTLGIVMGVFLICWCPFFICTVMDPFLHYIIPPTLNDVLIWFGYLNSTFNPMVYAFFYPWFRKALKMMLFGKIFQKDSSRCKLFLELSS
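Test system – hTAAR1-expressing CHO RD-HGA16 cells, Gα16-coupled · Also added – β-PEA at EC80 concentration, post-compound challenge · Compound – 3 µM, single point · Incubation – dye loading 75 min at 37 °C, then 30 min room temperature · Measured by – Fluo-8 intracellular calcium dye fluorescence, real-time kinetic reads · Benchmarks – vehicle and agonist controls · Replicates – singlicate, one well per test compound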
V1aR counter – activates human V1a receptor in oxytocin agonist counter-screen | CHO-V1R cells, Fluo-8 calcium fluorescence, agonist mode; 0% DMSO, 100% 3 nM vasopressin | activation, % at 3 µM | 0.25% of 320,000 active | P37288;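 active = activation above the mean activation of all tested compounds plus 3 SD, per screening run, cut at about 20% in these data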;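 also: signal is peak over basal fluorescence ratio across a 100 second FLIPR read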
TAAR1 agonist – human TAAR1 agonism | Q96RJ0 | CHO RD-HGA16 TAAR1, Fluo-8 calcium fluorescence; vehicle wells 0%, saturating PEA agonist 100% | activation, % at 3 µM | 0.99% of 360,000 active;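 active = activation above the mean activation of all test compounds in the run plus 3 SD, cut at about 38% in these data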
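Repeats: no replicates (n 1) | Material: CHO-derived RD-HGA16 cells with stable Gα16 and human TAAR1 | Technique: Kinetic Fluo-8 calcium fluorescence | Schedule: 17-24 h seeding, 75 min 37 °C dye, 30 min RT | Evaluation: % activation from peak over basal fluorescence ratio, DMSO-to-PEA scaled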
TAAR1 nonsel count – nonselective antagonism, TAAR1 counter-screen. shares compounds with TAAR1 antagonist. counterscreen cell line, calcium fluorescence, antagonist mode. inhibition, % at 3 µM. 77% of 2,400 active; in the data active = inhibition above about 22%;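 also: CHO-Ga16 host cells stimulated with ATP at an EC80 level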
TAAR1 ant conf – human TAAR1 antagonism, confirmed; AID 651785; shares compounds with TAAR1 antagonist; TAAR1-expressing cells, fluorescence antagonist read-out; 40% of 2,400 active; inhibition, % at 3 µM; in the data active = inhibition above about 49%;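 also: CHO-Ga16 host cells challenged with agonist PEA near its EC80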
Ga16 nonsel ag – nonselective Ga16 agonist in TAAR1 antagonist counter-screen; Ga16-expressing cells, calcium fluorescence, agonist counterscreen; activation, % at 3 µM; 18% of 2,400 active; shares compounds with TAAR1 antagonist; in the data active = activation above about 12%
TAAR1 ag count – TAAR1 agonism, antagonist counter-screen | shares compounds with TAAR1 antagonist | hTAAR1 cell line, fluorescence activation, agonist mode | activation, % at 3 µM | 2% of 2,400 active | AID 651955; in the data active = activation above about 37%;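 also: CHO cells stably expressing TAAR1 with calcium dye readout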
Hits are given with their value; – = inactive; · = not tested or not shown. Most compounds without a hit are left out; they make up all but 2.3% or so of the library.

SMILES | OXTR ag | OXTR potentiator | TAAR1 antagonist | V1aR counter | TAAR1 agonist | TAAR1 nonsel count | TAAR1 ant conf | Ga16 nonsel ag | TAAR1 ag count
CCCC(=O)Nc1nc(C(=O)OCC)cs1 | – | – | – | – | – | · | · | · | ·
Cc1ccc(C(=O)Nc2cccc(C(=O)N/N=C/c3ccc(F)cc3)c2)cc1 | – | – | 63 | – | – | 37 | 53 | – | –
CCO[C@@H]1OC(C(=O)NCc2ccccc2)=C[C@H](c2coc3ccccc3c2=O)[C@H]1CCCO | – | – | 50.0 | – | – | – | – | – | –
CC(=O)Nc1cccc(C(=O)N/N=C/c2ccc(F)cc2)c1 | – | – | – | – | – | · | · | · | ·
c1ccc(N=NC2=NN(c3ccccc3)CS2)cc1 | · | · | – | · | – | · | · | · | ·
COc1ccc(CCNC2=C(Cl)C(=O)N(CCc3ccc(OC)c(OC)c3)C2=O)cc1OC | – | – | 74 | – | – | 44 | 60 | – | –
O=C(NCCN1C(=O)S/C(=C\c2ccccc2)C1=O)c1cc(S(=O)(=O)N2CCOCC2)c(Cl)cc1Cl | – | – | 78 | – | – | 50 | 70 | 19 | –
CC(=O)c1ccc(OCc2nnn(CC(=O)NS(=O)(=O)c3ccc(C)cc3)c2-c2ccccc2)cc1 | · | · | – | · | – | · | · | · | ·
COc1ccc(C(=O)N2CCOC2CNC(=O)C(=O)NCc2ccc(Cl)cc2)cc1 (stereo unspecified) | – | – | – | – | – | · | · | · | ·
O=C(COc1ccccc1-c1ccccc1)NCCN1C(=O)S/C(=C\c2cccnc2)C1=O | – | – | 70 | – | – | 39 | – | 12 | –
Cc1nn(Cc2c(F)c(F)c(F)c(F)c2F)c(C)c1NC(=O)c1ccc(COc2ccccc2Cl)cc1 | · | · | · | · | · | – | · | – | ·
O=C(CSCC(=O)N1CCCc2ccccc21)Nc1nc(-c2ccccc2)cs1 | – | – | 51 | – | – | 29 | – | – | –
NS(=O)(=O)c1ccc(NC(=S)NCc2ccco2)cc1 | – | – | – | – | – | · | · | · | ·
CCOC(=O)C1=C(COC(=O)/C=C/c2cccc(OC)c2OC)NC(=O)NC1C (stereo unspecified) | – | – | 73 | – | – | 25 | 52 | 12 | –
O=C(CSc1nnc(Cc2cccs2)n1C1CCCCC1)N1CCCc2ccccc21 | – | – | 64.4 | – | – | 36.0 | 53.7 | – | –
Oc1ccc(-c2nc3ccccn3c2NCc2ccc3c(c2)OCO3)cc1 | – | – | 55 | – | – | 30 | 53 | – | –
COc1ccc(S(=O)(=O)Nc2ccccc2C(=O)Nc2nc(-c3ccc(F)cc3)cs2)cc1OC | – | – | 90 | – | – | 52 | 61 | – | –
O=C(CSc1nnc(Cc2cccs2)n1CCc1ccccc1)N1CCCc2ccccc21 | – | – | 56.6 | – | – | 22.1 | 57.6 | – | –
CNc1cccc(-c2ccccc2CO)n1 | · | · | – | · | – | · | · | · | ·
COCCn1cnc2c(c1=O)c1nc3ccccc3nc1n2/N=C/c1cccc(OC)c1 | – | – | 53 | – | – | 27 | – | – | –
CN(CCc1ccccc1)C1CCCN(C(=O)Cn2cccn2)C1 (stereo unspecified) | – | – | – | – | – | · | · | · | ·
O=P(CCc1ccccc1)(c1ccccc1)c1ccccc1 | · | · | – | · | – | · | · | · | ·
O=C(CCc1c[nH]c2ccccc12)Nc1ccc(Nc2cccnc2)c(Br)c1 | · | · | 71 | · | – | 31 | – | – | –
O=C(Cc1c[nH]c2ccccc12)Nc1ccc(Nc2cccnc2)c(-c2ccc(F)c(F)c2)c1 | · | · | 87 | · | – | 42 | 65 | 14 | –
CC(=O)N1CCN(c2ccc(NC(=O)c3ccc(C(C)(C)C)cc3)cc2)CC1 | – | – | 62 | – | – | 29 | – | – | –
SMILES | OXTR ag | OXTR potentiator | TAAR1 antagonist | V1aR counter | TAAR1 agonist | TAAR1 nonsel count | TAAR1 ant conf | Ga16 nonsel ag | TAAR1 ag count
CCN1C(c2ccccc2)C(C)C(=O)C(C)C1c1ccccc1 (stereo unspecified) | – | – | 52 | – | – | – | – | – | –
O=C(c1cc(=O)[nH]c2ccccc12)N1CCN(S(=O)(=O)c2ccc3ccccc3c2)CC1 | – | – | 67 | – | – | 30 | – | – | –
Cc1cc(O)ccc1-c1cccc2nccn12 | · | · | – | · | – | · | · | · | ·
COC(=O)c1cc(NC(=S)N2CCN(C(=O)C3CCCO3)CC2)cc(C(=O)OC)c1 (stereo unspecified) | – | – | – | – | – | · | · | · | ·
O=C(O)c1cc(NC(=O)c2ccc(Cl)c([N+](=O)[O-])c2)cc(C(=O)O)c1 | – | – | – | – | – | · | · | · | ·
CC(C)(C)OC(=O)N1CCC(C(=O)Nc2cccc(C(=O)NCCCCc3ccccc3)c2)CC1 | · | · | 66 | · | – | 37 | – | 13 | –
CN(C(=O)c1cccc(Nc2ccc(-c3ccc4c(c3)OCCO4)nn2)c1)C1CCCCC1 | – | – | 54 | – | – | – | – | – | –
CCNC(=O)c1ccccc1NC(=O)c1cccc(S(=O)(=O)N2CCC(C)CC2)c1 | – | – | 59 | – | – | 33 | – | – | –
COc1ccc(NC(=O)c2cc(-c3ccc(F)cc3OC)n[nH]2)c(OC)c1 | · | · | 66.3 | · | – | 32.2 | – | – | –
Cn1ccc(C(=O)N/N=C/c2ccncc2)n1 | · | · | – | · | – | · | · | · | ·
C=C1N(c2cccc(Cl)c2)C(=O)OC1(C)C | – | – | – | – | – | · | · | · | ·
Cc1cccc(C)c1NC(=O)CN(Cc1ccccc1)Cc1ccccc1 | · | · | 62 | · | – | 23 | – | – | –
COc1ccc(N(CC(=O)NCCSc2ccc(C)cc2)S(=O)(=O)c2ccccc2)c(OC)c1 | – | – | 68 | – | – | 22 | 51 | – | –
CC1CC(C)CN(S(=O)(=O)c2ccc3c(c2)NC(=O)C(C)C(=O)N3)C1 (stereo unspecified) | – | – | – | – | – | · | · | · | ·
CCOC(=O)N(C)c1c(CC)nc2c(OCc3ccc(Cl)cc3)cccn12 | · | · | – | · | – | · | · | · | ·
Cc1ccc(Cn2ccc(O)c(Cc3ccccc3)c2=O)cc1 | – | – | – | – | – | · | · | · | ·
COC(=O)C1=C(C)N(Cc2ccc(Cl)cc2)C(=S)NC1c1cccc(OC)c1 (stereo unspecified) | · | · | 51 | · | – | – | – | – | –
COc1ccc(CN(C)C(=O)C2CCN(C(=O)Nc3ccccc3)CC2)cc1 | – | – | – | – | – | · | · | · | ·
